The test system of one assay is Caco-2. Put plainly: Cytotoxicity against human Caco2 cells after 72 hrs by MTS assay. To be noted: Caco-2, 72 h. It counts as functional, cell-based. The essentials:
(§1)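 Colon cells (Caco-2 adenocarcinoma, nontumorigenic CCD-18Co) in EMEM with 10% FBS, 1% nonessential amino acids, 1% L-glutamine and antibiotics, passages 26–35, 37 °C, 5% CO2. Samples were dissolved in DMSO by sonication and diluted in medium, with final DMSO ≤0.5%. Six-point 4-fold dilution series ran for 72 h. MTS/PMS was read at OD490 after 3 h. IC50 reported as mean ± SD of three experiments.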

The nature of assay [1]: Cytotoxicity against human CCD-18Co cells after 72 hrs by MTS assay. Format: cell-based. The essentials: as §1
(In general: Tetrazolium assays rely on reduction of a dye to a coloured formazan, in cell work by metabolically active cells.)

Another assay concerns HCT-116. Put plainly: Cytotoxicity against human HCT116 cells after 72 hrs by MTS assay. It counts as functional, cell-based. The note with it: HCT-116, 72 h. The essentials: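 HCT-116 carcinoma cells in McCoy's 5A with 10% FBS, 1% nonessential amino acids, 2% HEPES and antibiotics, passages 26–35, 37 °C, 5% CO2. Samples were DMSO-solubilized by sonication and diluted in medium, final DMSO ≤0.5%. Cells were exposed for 72 h to six-point 4-fold dilutions. MTS plus phenazine methosulfate ran 3 h, with absorbance at 490 nm versus control wells. IC50 given as mean ± SD, three experiments.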

Experimental findings from ChEMBL document CHEMBL1921775, “Phenolic glycosides from sugar maple (Acer saccharum) bark” (J Nat Prod, 2011) are described below.

Each structure is given as a SMILES string. Values after ≈ are worked out from the molar mass of the structure shown. Some results are limits rather than exact numbers.

What is called IC50 is the concentration that gives 50% inhibition. The low end stands for higher potency, the high end for lower potency.

On to `COc1cc([C@H]2OC[C@H]3[C@@H]2CO[C@@H]3c2cc(OC)c(O[C@@H]3O[C@H](CO)[C@@H](O)[C@H](O)[C@H]3O)c(OC)c2)cc(OC)c1O`, for which the IC50 (in the assay with Caco-2; in assay [1]; with HCT-116) was less than 5 µg/mL throughout.

On to `COc1cc(CO)cc(OC)c1O[C@@H]1O[C@H](CO)[C@@H](O)[C@H](O)[C@H]1O`, for which the IC50 (in the assay with Caco-2; in assay [1]; in the assay with HCT-116) was less than 5 µg/mL throughout.

On to `COc1cc([C@@H]2Oc3c(OC)cc(CCCO)cc3[C@H]2CO)ccc1O[C@@H]1O[C@@H](C)[C@H](O)[C@@H](O)[C@H]1O`, for which the IC50 (with Caco-2; in assay [1]; in the assay on HCT-116) was less than 5 µg/mL in each case.

For the compound `COc1cc(CO)ccc1O[C@@H]1O[C@H](CO[C@@H]2OC[C@](O)(CO)[C@H]2O)[C@@H](O)[C@H](O)[C@H]1O`, the IC50 (in the assay on Caco-2; in assay [1]; in the assay on HCT-116) was less than 5 µg/mL each time.

Consider `COc1cc(O[C@@H]2O[C@H](CO[C@@H]3OC[C@](O)(CO)[C@H]3O)[C@@H](O)[C@H](O)[C@H]2O)cc(OC)c1OC`, for which the IC50 (with Caco-2; in assay [1]; in the assay on HCT-116) was less than 5 µg/mL throughout.

With `COc1cc(O[C@@H]2O[C@H](CO)[C@@H](O)[C@H](O)[C@H]2O)cc(OC)c1OC`, the half-maximal inhibitory concentration (IC50) (in the assay on Caco-2; in assay [1]; with HCT-116) was less than 5 µg/mL each time.

Consider `COc1cc([C@@H]2c3cc4c(cc3[C@@H](O[C@@H]3O[C@@H]5CO[C@@H](C)O[C@H]5[C@H](O)[C@H]3O)[C@H]3COC(=O)[C@H]23)OCO4)cc(OC)c1O` [ETOPOSIDE], for which the 50% inhibitory concentration (IC50) came out at 9.4 µg/mL (≈ 16 µM) with Caco-2, 43.6 µg/mL (≈ 74.1 µM) in assay [1] and 9.9 µg/mL (≈ 16.8 µM) in the assay with HCT-116.

Turning to `COc1cc(C(=O)OC[C@H]2O[C@@H](Oc3ccc([C@@H]4Oc5c(OC)cc(CCCO)cc5[C@H]4CO)cc3OC)[C@H](O)[C@@H](O)[C@@H]2O)ccc1O` [SACCHARUMOSIDE A], the IC50 (in the assay with Caco-2; in assay [1]; in the assay on HCT-116) was less than 5 µg/mL throughout.

For `COc1cc(C(=O)OC[C@H]2O[C@@H](Oc3ccc(CO)cc3OC)[C@H](O)[C@@H](O)[C@@H]2O)ccc1O` [SACCHARUMOSIDE B], the 50% inhibitory concentration (IC50) (with Caco-2; in assay [1]; in the assay with HCT-116) was less than 5 µg/mL throughout.

`COC(=O)c1cc(O[C@@H]2O[C@H](CO[C@@H]3OC[C@](O)(CO)[C@H]3O)[C@@H](O)[C@H](O)[C@H]2O)ccc1O` [SACCHARUMOSIDE C]: the half-inhibitory concentration (IC50) (in the assay on Caco-2; in assay [1]; in the assay on HCT-116) was less than 5 µg/mL throughout.

With `COC(=O)c1cc(O[C@@H]2O[C@H](CO)[C@@H](O)[C@H](O)[C@H]2O[C@@H]2OC[C@](O)(CO)[C@H]2O)ccc1O` [SACCHARUMOSIDE D], the half-maximal inhibitory concentration (IC50) (in the assay on Caco-2; in assay [1]; in the assay with HCT-116) was less than 5 µg/mL each time.

Regarding `COc1cc2ccc(=O)oc2cc1O[C@@H]1O[C@H](CO)[C@@H](O)[C@H](O)[C@H]1O` [SCOPOLIN], the 50% inhibitory concentration (IC50) (in the assay on Caco-2; in assay [1]; with HCT-116) was less than 5 µg/mL in each case.

With `COc1cc(CO)ccc1O[C@@H]1O[C@H](CO)[C@@H](O)[C@H](O)[C@H]1O` [VANILLOLOSIDE], the IC50 (with Caco-2; in assay [1]; in the assay with HCT-116) was less than 5 µg/mL each time.
